Screens: PubChem BioAssay, several laboratories
Hits are enriched below; roughly 1.9% of the tested compounds scored in any of these assays.
CR mimetic SO – reduction of superoxide in aged yeast, primary screen, HTS; superoxide response (% of plate mean), % at 10 µM; 0.18% of 330,000 active; S. cerevisiae aged cells, superoxide DHE fluorescence; active compounds read low;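 active means superoxide response under a set limit, about three screen SD below normal, cut at about 65% in these data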;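 further: yeast aged for seven days with compound at 30 °C before DHE staining; 100% = average MFI of all compound-treated wells on the plate with controls excluded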
Rev-erbA mod – modulators of Rev-erb alpha DNA binding, primary screen, biochemical, FITC-DNA, fluorescence polarization, uHTS | activity, % at 10 µM | Rev-erbα–FITC-DNA binding, 90 min | 0.79% of 370,000 active;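 active means activity above about 14%, limit read from the data; passing the limit was not always enough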;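 further: 0% = DMSO wells with 35 nM protein and 100% = DMSO wells with 750 nM protein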
MIN6 prolif – inducers of MIN6 beta-cell proliferation, primary screen, ATP luminescence, uHTS; AID 2380, 2010; proliferation, % at 10 µM; 0.29% of 330,000 active; MIN6 cells proliferation, ATPlite luminescence, 48 h; cells starved in 0.2% serum; 100% = growth in 10% serum;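 active means compounds whose signal lies at least 3.5 SD above the mean of all wells on their plate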;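 further: 0% = DMSO-treated cells in low-serum medium and 100% = 10% serum control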
PG9 binder – binders of HIV-1 gp120 antibody PG9, primary screen, biochemical, TR-FRET; HIV-1 gp120 / PG9 antibody interaction; TR-FRET gp120-PG9 antibody binding; inhibition, % at 6.7 µM; 0.43% of 360,000 active; in the data active means inhibition above about 8.5%
Rce1 inh – yeast Rce1p protease inhibitors, primary screen, biochemical, fluorescence, cell-free homogeneous; 0.27% of 290,000 active; yeast membranes, quenched prenylated peptide cleavage fluorescence; calls only; CAAX prenyl protease 2 (Saccharomyces cerevisiae (strain ATCC 204508 / S288c)), Q03530; AID 2563, 2010;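 active means fall in fluorescence gain of 50% or more versus controls, with final raw signal at or below 3038400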;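 further: plate controls were neutral control wells for no effect and wells lacking membranes for full effect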
UCH37 inh – inhibitors of human UCH37 deubiquitinase, primary screen, biochemical, Ub-AMC cleavage, fluorescence; inhibition, % (concentration not given with the values); purified proteasome/UCH37; 0.33% of 330,000 active;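 active means mean inhibition over replicate wells above about 20%, limit read from the data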;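 further: 0% = compound-free wells with enzyme and 100% = wells lacking proteasome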
Target sequence (Q9Y5K5 whole entry, looked up): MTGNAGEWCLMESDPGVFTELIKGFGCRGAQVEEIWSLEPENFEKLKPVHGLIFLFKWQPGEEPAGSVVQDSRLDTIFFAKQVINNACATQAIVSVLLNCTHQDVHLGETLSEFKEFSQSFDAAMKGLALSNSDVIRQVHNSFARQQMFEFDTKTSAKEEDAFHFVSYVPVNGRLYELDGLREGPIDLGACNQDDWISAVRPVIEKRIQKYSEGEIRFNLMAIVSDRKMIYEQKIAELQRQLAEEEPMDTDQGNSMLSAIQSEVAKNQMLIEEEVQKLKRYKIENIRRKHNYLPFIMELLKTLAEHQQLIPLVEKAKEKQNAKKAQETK
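Material: human UCH37 enzyme supplied as purified proteasome complex / Amount: 0.15 nM proteasome as dispensed / Buffer or medium: pH 7.4 Tris-HCl (50 mM) with ovalbumin, ATP-MgCl2, DTT / Times: preincubation 30 min, reaction 25 min, room temperature / Technique: AMC fluorescence from Ub-AMC cleavage, excitation 355 nm, emission 460 nm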
PG9 binder conf – binders of anti-gp120 antibody PG9, confirmation, biochemical, TR-FRET; shares compounds with PG9 binder; TR-FRET PG9 antibody binding; inhibition, % at 6.7 µM; 90% of 1,500 active; in the data active means inhibition above about 9%
PGV04 Ab binding – binders of control antibody PGV04, counter-screen for PG9 antibody binder project, biochemical, TR-FRET, distinct HIV envelope site | TR-FRET PGV04 antibody-gp120 binding | 95% of 1,500 active | shares compounds with PG9 binder | inhibition, % at 6.7 µM; in the data active means inhibition above about 9.5%
Starred values were filed as active, the others as inactive.

Screening COc1ccccc1-c1c(C(F)(F)F)oc2cc(OCC(=O)Nc3ccccc3C(F)(F)F)ccc2c1=O returned CR mimetic SO 102, Rev-erbA mod 2, MIN6 prolif -1, PG9 binder 12*, Rce1 inh inactive, UCH37 inh 1, PG9 binder conf 20* and PGV04 Ab binding 37*.
NC(=O)C1CCN(c2ccc(S(=O)(=O)N3CCC(Cc4ccccc4)CC3)cn2)CC1 was read as CR mimetic SO 96, Rev-erbA mod 1, MIN6 prolif -3, PG9 binder 14*, Rce1 inh inactive, UCH37 inh -1, PG9 binder conf 24* and PGV04 Ab binding 34*.
Screening CCOc1cc2[nH]c(=S)n(C3CCN(Cc4ccccc4)CC3)c(=O)c2cc1OCC returned CR mimetic SO 102, Rev-erbA mod 10, MIN6 prolif -4, PG9 binder 1, Rce1 inh inactive and UCH37 inh 3.
Screening Cc1ccc(C(=O)Nc2ccc(NC(=O)c3ccccc3Cl)c(C)c2)cc1 returned Rev-erbA mod 9, PG9 binder 29*, PG9 binder conf 26* and PGV04 Ab binding 39*.
CC(=NNS(=O)(=O)c1ccc(C(C)(C)C)cc1)c1ccc2c(c1)OCO2 was read as UCH37 inh 4.
Screening Cc1ccc(-n2c(SCC(N)=O)nc3c(c2=O)C2(CCCC2)Cc2ccccc2-3)cc1 returned CR mimetic SO 112, Rev-erbA mod -3, MIN6 prolif 0, PG9 binder 11*, Rce1 inh inactive, UCH37 inh 1, PG9 binder conf 23* and PGV04 Ab binding 32*.
CCC(=NO)c1ccc(OC)c(OC)c1 was read as UCH37 inh 5.
`O=C(Cn1c(=O)c2cccn2c2ccccc21)NCCc1ccccc1` gave CR mimetic SO 123, Rev-erbA mod 7, MIN6 prolif -3, PG9 binder 11*, Rce1 inh inactive, UCH37 inh 0, PG9 binder conf 19* and PGV04 Ab binding 27*.
`CCN(CCCNC(=O)CCn1c(=S)[nH]c2cc3c(cc2c1=O)OCO3)c1cccc(C)c1` gave CR mimetic SO 109, Rev-erbA mod -1, MIN6 prolif -2, PG9 binder 10*, Rce1 inh inactive, UCH37 inh 0, PG9 binder conf 12* and PGV04 Ab binding 14*.
`O=C(COc1ccccc1)Nc1ccc(-c2nnc(-c3ccco3)o2)cc1` gave CR mimetic SO 113, Rev-erbA mod 6, MIN6 prolif -2, PG9 binder 70*, Rce1 inh inactive, UCH37 inh -8, PG9 binder conf 55* and PGV04 Ab binding 72*.
COc1ccc(N2CC(C(=O)Nc3nc(-c4ccccc4)c(C(C)=O)s3)CC2=O)c(OC)c1 (stereo not given) was read as CR mimetic SO 127, Rev-erbA mod -4, MIN6 prolif 1, PG9 binder 2, Rce1 inh inactive and UCH37 inh 6.
For Cc1c(C=NNc2ccc(C(=O)O)cc2)c2ccccc2n1C the results were UCH37 inh -11.
For CC(=NNC(=O)C1CC1)c1ccc(OC(F)F)cc1 the results were UCH37 inh -1.
`Cc1cc2cc(CNC(=O)Cc3ccc([N+](=O)[O-])cc3)ccc2n1C` gave CR mimetic SO 77, Rev-erbA mod -6, MIN6 prolif 0, PG9 binder 10*, Rce1 inh inactive, UCH37 inh 2, PG9 binder conf 13* and PGV04 Ab binding 21*.
O=C(Nc1cc(F)cc(F)c1)c1sc(Cl)nc1-c1ccccc1 was read as CR mimetic SO 94, Rev-erbA mod 19, MIN6 prolif 0, PG9 binder 9.6*, Rce1 inh inactive, UCH37 inh 2, PG9 binder conf 14* and PGV04 Ab binding 42*.
`CNC(=O)c1c[nH]c2ccc(S(=O)(=O)Nc3ccccc3F)cc2c1=O` gave CR mimetic SO 93, Rev-erbA mod -2, MIN6 prolif -1, PG9 binder 12*, Rce1 inh inactive, UCH37 inh 2, PG9 binder conf 23* and PGV04 Ab binding 25*.
NS(=O)(=O)c1ccc(NC(=O)COC(=O)c2cn(-c3ccccc3)nc2-c2ccc(F)cc2)cc1 was read as CR mimetic SO 91, Rev-erbA mod 4, MIN6 prolif 1, PG9 binder 9.0*, Rce1 inh inactive, UCH37 inh 5, PG9 binder conf 16* and PGV04 Ab binding 24*.
CCSc1ccc([C@@H]2[C@@H]3C(=O)N(CC)C(=O)[C@@H]3[C@]3(C(=O)OC)CCCCN23)cc1 was read as CR mimetic SO 102, Rev-erbA mod 3, MIN6 prolif -5, PG9 binder -1, Rce1 inh inactive and UCH37 inh 0.
COc1ccc(-c2nc3c(C)cc(Br)cn3c2CC2CCCCC2)cc1OC was read as Rev-erbA mod 3, PG9 binder 14*, PG9 binder conf 22* and PGV04 Ab binding 27*.
`COc1ccc2oc(=O)c(C(=O)NCc3ccccc3)cc2c1` gave CR mimetic SO 96, Rev-erbA mod 14, MIN6 prolif -3, PG9 binder 0, Rce1 inh inactive and UCH37 inh -65.
For N#C/C(=C/c1cn(-c2ccccc2)nc1-c1cccc(OCc2ccccc2)c1)C(=O)NCCCn1ccnc1 the results were CR mimetic SO 91, Rev-erbA mod -9, MIN6 prolif 0, PG9 binder 1, Rce1 inh inactive and UCH37 inh -43.
COC(=O)c1c(NC(=S)Nc2ccc(C(=O)N3CCOCC3)cc2)sc2c1CCC2 was read as CR mimetic SO 147, Rev-erbA mod 5, MIN6 prolif -4, PG9 binder 10*, Rce1 inh inactive, UCH37 inh 6, PG9 binder conf 5 and PGV04 Ab binding 6.
O=C(COC(=O)c1ccc2ccccc2c1O)NCC(F)(F)F was read as CR mimetic SO 107, Rev-erbA mod 6, MIN6 prolif -2, PG9 binder 0, Rce1 inh inactive and UCH37 inh -38.
